{
  "source": "ChEMBL document CHEMBL4765365",
  "about": "“Design, synthesis and antitumour evaluation of pyrrolo[1,2-f]-phenanthridine and dibenzo[f,h]pyrrolo[1,2-b]isoquinoline derivatives” (Eur J Med Chem, 2020)",
  "key": {"HCT-116 [1]": {"tested_on": "HCT-116", "assay": "Induction of cell cycle arrest in human HCT-116 cells assessed as G2/M phase at 1.5 uM incubated for 36 hrs by PI staining based flow cytometry analysis (reference value: 23.6 +/- 1 %)", "format": "functional"}, "NCI-H460 [2]": {"tested_on": "NCI-H460", "assay": "Induction of cell cycle arrest in human NCI-H460 cells assessed as S phase at 1.5 uM measured at 0 hrs by PI staining based flow cytometry analysis (reference value: 12.2 +/- 2.8 %)", "format": "functional"}, "HCT-116 [3]": {"tested_on": "HCT-116", "assay": "Induction of cell cycle arrest in human HCT-116 cells assessed as G0 phase at 0.75 uM measured at 0 hrs by PI staining based flow cytometry analysis (reference value: 0.7 +/- 0.2 %)", "format": "functional"}, "HCT-116 [4]": {"tested_on": "HCT-116", "assay": "Induction of cell cycle arrest in human HCT-116 cells assessed as G1 phase at 0.375 uM incubated for 36 hrs by PI staining based flow cytometry analysis (reference value: 57.4 +/- 1.3 %)", "format": "functional"}, "HCT-116 [5]": {"tested_on": "HCT-116", "assay": "Induction of cell cycle arrest in human HCT-116 cells assessed as G0 phase at 1.5 uM incubated for 24 hrs by PI staining based flow cytometry analysis (reference value: 12.5 +/- 5.4 %)", "format": "functional"}, "NCI-H460 [6]": {"tested_on": "NCI-H460", "assay": "Induction of cell cycle arrest in human NCI-H460 cells assessed as S phase at 3 uM incubated for 12 hrs by PI staining based flow cytometry analysis (reference value: 11.2 +/- 4.3 %)", "format": "functional"}, "NCI-H460 [7]": {"tested_on": "NCI-H460", "assay": "Induction of cell cycle arrest in human NCI-H460 cells assessed as G1 phase at 3 uM incubated for 12 hrs by PI staining based flow cytometry analysis (reference value: 66 +/- 10 %)", "format": "functional"}, "NCI-H460 [8]": {"tested_on": "NCI-H460", "assay": "Induction of cell cycle arrest in human NCI-H460 cells assessed as S phase at 3 uM incubated for 24 hrs by PI staining based flow cytometry analysis (reference value: 11.7 +/- 6.1 %)", "format": "functional"}, "NCI-H460 [9]": {"tested_on": "NCI-H460", "assay": "Induction of cell cycle arrest in human NCI-H460 cells assessed as G2/M phase at 0.75 uM incubated for 24 hrs by PI staining based flow cytometry analysis (reference value: 21 +/- 6.7 %)", "format": "functional"}, "HCT-116 [10]": {"tested_on": "HCT-116", "assay": "Induction of cell cycle arrest in human HCT-116 cells assessed as G2/M phase at 0.375 uM incubated for 12 hrs by PI staining based flow cytometry analysis (reference value: 21.7 +/- 1.9 %)", "format": "functional"}, "NCI-H460 [11]": {"tested_on": "NCI-H460", "assay": "Antitumor activity against human NCI-H460 cells xenografted in nude mouse assessed as reduction in tumor size at 30 mg/kg, iv administered for 5 days and repeated cycle for 2 days interval and measured on day 24", "format": "functional", "settings": "576 h, time 24 day, read-out: TGI"}, "NCI-H460 [12]": {"tested_on": "NCI-H460", "assay": "Induction of cell cycle arrest in human NCI-H460 cells assessed as G2/M phase at 3 uM incubated for 24 hrs by PI staining based flow cytometry analysis (reference value: 21 +/- 6.7 %)", "format": "functional"}, "HCT-116 [13]": {"tested_on": "HCT-116", "assay": "Induction of cell cycle arrest in human HCT-116 cells assessed as G0 phase at 0.375 uM incubated for 24 hrs by PI staining based flow cytometry analysis (reference value: 12.5 +/- 5.4 %)", "format": "functional"}, "HCT-116 [14]": {"tested_on": "HCT-116", "assay": "Induction of cell cycle arrest in human HCT-116 cells assessed as G0 phase at 0.75 uM incubated for 12 hrs by PI staining based flow cytometry analysis (reference value: 2.2 +/- 1.7 %)", "format": "functional"}, "NCI-H460 [15]": {"tested_on": "NCI-H460", "assay": "Induction of apoptosis in human NCI-H460 cells assessed as early apoptotic cells at 3 uM incubated for 48 hrs by annexin V-FITC and PI staining based flow cytometry analysis (reference value: 2 %)", "format": "functional"}, "NCI-H460 [16]": {"tested_on": "NCI-H460", "assay": "Induction of cell cycle arrest in human NCI-H460 cells assessed as G1 phase at 0.75 uM incubated for 36 hrs by PI staining based flow cytometry analysis (reference value: 57.9 +/- 3.6 %)", "format": "functional"}, "HCT-116 [17]": {"tested_on": "HCT-116", "assay": "Induction of cell cycle arrest in human HCT-116 cells assessed as G2/M phase at 0.75 uM measured at 0 hrs by PI staining based flow cytometry analysis (reference value: 28.9 +/- 1.4 %)", "format": "functional"}, "NCI-H460 [18]": {"tested_on": "NCI-H460", "assay": "Induction of cell cycle arrest in human NCI-H460 cells assessed as G1 phase at 1.5 uM incubated for 12 hrs by PI staining based flow cytometry analysis (reference value: 66 +/- 10 %)", "format": "functional"}, "CEM-VLB": {"tested_on": "CEM-VLB", "assay": "Cytotoxicity against human CEM-VLB cells assessed as reduction in cell viability incubated for 72 hrs by XTT assay", "format": "functional, cell-based"}, "[19]": {"assay": "Toxicity in nude mouse xenografted with human HCT-116 cells assessed as reduction in body weight at 30 mg/kg, iv administered for 5 days and repeated cycle for 2 days interval and measured on day 24", "format": "organism-based", "settings": "in vivo, 576 h, time 24 day", "in_short": "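Nude mice carried human HCT116 colorectal xenografts. Dosing was i.v. at 30 mg/kg once daily for five days (QD×5), and this cycle was given twice with a 2-day gap. Body weight was tracked against vehicle-treated mice, with tumour assessment at day 24.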"}, "NCI-H460 [20]": {"tested_on": "NCI-H460", "assay": "Induction of apoptosis in human NCI-H460 cells assessed as late apoptotic cells at 6 uM incubated for 48 hrs by annexin V-FITC and PI staining based flow cytometry analysis (reference value: 7.3 %)", "format": "functional"}, "NCI-H460 [21]": {"tested_on": "NCI-H460", "assay": "Induction of cell cycle arrest in human NCI-H460 cells assessed as S phase at 0.75 uM incubated for 24 hrs by PI staining based flow cytometry analysis (reference value: 11.7 +/- 6.1 %)", "format": "functional"}, "HCT-116 [22]": {"tested_on": "HCT-116", "assay": "Induction of cell cycle arrest in human HCT-116 cells assessed as G1 phase at 0.375 uM incubated for 24 hrs by PI staining based flow cytometry analysis (reference value: 55 +/- 9.8 %)", "format": "functional"}, "NCI-H460 [23]": {"tested_on": "NCI-H460", "assay": "Induction of cell cycle arrest in human NCI-H460 cells assessed as G2/M phase at 1.5 uM incubated for 24 hrs by PI staining based flow cytometry analysis (reference value: 21 +/- 6.7 %)", "format": "functional"}, "HCT-116 [24]": {"tested_on": "HCT-116", "assay": "Induction of cell cycle arrest in human HCT-116 cells assessed as S phase at 0.375 uM incubated for 36 hrs by PI staining based flow cytometry analysis (reference value: 7.9 +/- 3.7 %)", "format": "functional"}, "HCT-116 [25]": {"tested_on": "HCT-116", "assay": "Induction of cell cycle arrest in human HCT-116 cells assessed as G0 phase at 0.75 uM incubated for 24 hrs by PI staining based flow cytometry analysis (reference value: 12.5 +/- 5.4 %)", "format": "functional"}, "HCT-116 [26]": {"tested_on": "HCT-116", "assay": "Induction of cell cycle arrest in human HCT-116 cells assessed as G2/M phase at 0.75 uM incubated for 36 hrs by PI staining based flow cytometry analysis (reference value: 23.6 +/- 1 %)", "format": "functional"}, "HCT-116 [27]": {"tested_on": "HCT-116", "assay": "Induction of cell cycle arrest in human HCT-116 cells assessed as G2/M phase at 0.375 uM measured at 0 hrs by PI staining based flow cytometry analysis (reference value: 28.9 +/- 1.4 %)", "format": "functional"}, "NCI-H460 [28]": {"tested_on": "NCI-H460", "assay": "Induction of cell cycle arrest in human NCI-H460 cells assessed as G1 phase at 3 uM incubated for 36 hrs by PI staining based flow cytometry analysis (reference value: 57.9 +/- 3.6 %)", "format": "functional"}, "NCI-H460 [29]": {"tested_on": "NCI-H460", "assay": "Induction of cell cycle arrest in human NCI-H460 cells assessed as G0 phase at 0.75 uM incubated for 12 hrs by PI staining based flow cytometry analysis (reference value: 2.9 +/- 2.4 %)", "format": "functional"}},
  "data": [
    {"smiles": "OCc1cn2c3ccccc3c3ccccc3c2c1CO", "values": [
      {"measurement": "Activity", "setting": "HCT-116 [1]", "result": 20.7, "unit": "%"},
      {"measurement": "Activity", "setting": "NCI-H460 [2]", "result": 12, "unit": "%"},
      {"measurement": "Activity", "setting": "HCT-116 [3]", "result": 0.8, "unit": "%"},
      {"measurement": "Activity", "setting": "HCT-116 [4]", "result": 59.3, "unit": "%"},
      {"measurement": "Activity", "setting": "HCT-116 [5]", "result": 6.4, "unit": "%"},
      {"measurement": "Activity", "setting": "NCI-H460 [6]", "result": 17.3, "unit": "%"},
      {"measurement": "Activity", "setting": "NCI-H460 [7]", "result": 53.3, "unit": "%"},
      {"measurement": "Activity", "setting": "NCI-H460 [8]", "result": 10.9, "unit": "%"},
      {"measurement": "Activity", "setting": "NCI-H460 [9]", "result": 24.1, "unit": "%"},
      {"measurement": "Activity", "setting": "HCT-116 [10]", "result": 23.2, "unit": "%"},
      {"measurement": "inhibition in vivo at 30 mg/kg", "setting": "NCI-H460 [11]", "result": 66, "unit": "%"},
      {"measurement": "Activity", "setting": "NCI-H460 [12]", "result": 30, "unit": "%"},
      {"measurement": "Activity", "setting": "HCT-116 [13]", "result": 13.8, "unit": "%"},
      {"measurement": "Activity", "setting": "HCT-116 [14]", "result": 1.7, "unit": "%"},
      {"measurement": "Activity", "setting": "NCI-H460 [15]", "result": 10.8, "unit": "%"},
      {"measurement": "Activity", "setting": "NCI-H460 [16]", "result": 67.8, "unit": "%"},
      {"measurement": "Activity", "setting": "HCT-116 [17]", "result": 28.5, "unit": "%"},
      {"measurement": "Activity", "setting": "NCI-H460 [18]", "result": 50.7, "unit": "%"},
      {"measurement": "IC50", "setting": "CEM-VLB", "result": 380, "unit": "nM"},
      {"measurement": "Activity", "setting": "[19]", "result": "Non-Toxic"},
      {"measurement": "Activity", "setting": "NCI-H460 [20]", "result": 55.8, "unit": "%"},
      {"measurement": "Activity", "setting": "NCI-H460 [21]", "result": 11, "unit": "%"},
      {"measurement": "Activity", "setting": "HCT-116 [22]", "result": 46.7, "unit": "%"},
      {"measurement": "Activity", "setting": "NCI-H460 [23]", "result": 25.4, "unit": "%"},
      {"measurement": "Activity", "setting": "HCT-116 [24]", "result": 8.2, "unit": "%"},
      {"measurement": "Activity", "setting": "HCT-116 [25]", "result": 2.7, "unit": "%"},
      {"measurement": "Activity", "setting": "HCT-116 [26]", "result": 17.4, "unit": "%"},
      {"measurement": "Activity", "setting": "HCT-116 [27]", "result": 28.8, "unit": "%"},
      {"measurement": "Activity", "setting": "NCI-H460 [28]", "result": 51.8, "unit": "%"},
      {"measurement": "Activity", "setting": "NCI-H460 [29]", "result": 3.7, "unit": "%"}
    ]}
  ]
}
